Reference: PMC6120582 (Science (New York, N.Y.), 2018)

Key:
eIF2B(αβγδε)2 [1] = target: eIF2B(αβγδε)2 (Homo sapiens, UniProt P49770+Q9UI10, P49770:H188A); test: decamer stability, sucrose gradient velocity sedimentation; type: binding; settings: 500 nM ISRIB, 400 mM salt
eIF2B(αβγδε)2 [2] = target: eIF2B(αβγδε)2 (Homo sapiens, UniProt P49770+Q9UI10, Q9UI10:L179A); test: GEF assay, unloading of Bodipy-GDP from eIF2; type: biochemical; settings: assembled eIF2B(βγδε) and eIF2B(α2); activator
In short: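 Human eIF2B subunits were co-expressed in E. coli from three plasmids, and the βγδε (δL179A) and α2 subcomplexes were purified separately and combined. The substrate was non-phosphorylated human eIF2 from gcn2Δ S. cerevisiae, loaded with Bodipy-GDP. A 1000-fold excess of unlabeled GDP was added as a chase, and the fluorescence decrease was followed with and without test compound. kobs came from a single-exponential fit.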

eIF2 = eIF2 (Homo sapiens, UniProt P41091); test: GDP unloading assay, displacement of Bodipy-GDP; type: binding; settings: 1000-fold excess of unlabelled GDP; exchange catalysed by eIF2B
eIF2, sequence (P41091 2-472): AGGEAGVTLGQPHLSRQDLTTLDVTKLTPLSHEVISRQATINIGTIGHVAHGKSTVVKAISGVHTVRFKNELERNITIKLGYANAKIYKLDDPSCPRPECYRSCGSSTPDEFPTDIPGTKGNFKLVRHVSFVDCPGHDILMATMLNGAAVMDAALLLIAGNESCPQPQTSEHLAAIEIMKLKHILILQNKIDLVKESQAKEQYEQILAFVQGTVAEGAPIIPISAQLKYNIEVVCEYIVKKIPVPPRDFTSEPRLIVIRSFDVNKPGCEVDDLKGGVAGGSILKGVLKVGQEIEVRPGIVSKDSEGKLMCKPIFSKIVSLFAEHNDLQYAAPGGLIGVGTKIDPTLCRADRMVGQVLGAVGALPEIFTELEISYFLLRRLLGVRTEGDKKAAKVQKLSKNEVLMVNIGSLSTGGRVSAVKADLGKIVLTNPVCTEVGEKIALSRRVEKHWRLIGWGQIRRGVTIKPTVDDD
eIF2, sequence (P05198 whole entry partner): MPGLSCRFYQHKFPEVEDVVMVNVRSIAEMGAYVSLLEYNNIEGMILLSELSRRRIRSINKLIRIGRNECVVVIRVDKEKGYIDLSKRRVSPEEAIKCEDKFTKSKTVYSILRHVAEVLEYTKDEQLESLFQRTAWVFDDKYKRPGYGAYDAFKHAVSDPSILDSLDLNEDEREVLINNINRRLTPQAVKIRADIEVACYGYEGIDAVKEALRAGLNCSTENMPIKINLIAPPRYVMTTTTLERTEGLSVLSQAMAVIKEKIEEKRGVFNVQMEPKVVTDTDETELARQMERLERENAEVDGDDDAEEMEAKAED
eIF2, sequence (P20042 2-333 partner): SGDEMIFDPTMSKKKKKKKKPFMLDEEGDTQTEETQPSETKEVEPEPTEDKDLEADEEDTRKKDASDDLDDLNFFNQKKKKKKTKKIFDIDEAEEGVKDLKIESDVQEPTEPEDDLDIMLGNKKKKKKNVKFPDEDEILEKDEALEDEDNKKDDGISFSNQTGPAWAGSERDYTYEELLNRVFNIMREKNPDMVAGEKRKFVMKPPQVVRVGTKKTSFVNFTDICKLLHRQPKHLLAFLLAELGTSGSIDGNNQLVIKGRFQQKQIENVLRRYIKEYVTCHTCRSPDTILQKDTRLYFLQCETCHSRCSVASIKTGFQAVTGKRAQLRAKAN

eIF2B(αβγδε)2 (Homo sapiens, UniProt P49770+Q9UI10, P49770:H188A), sequence (P49770 whole entry H188A): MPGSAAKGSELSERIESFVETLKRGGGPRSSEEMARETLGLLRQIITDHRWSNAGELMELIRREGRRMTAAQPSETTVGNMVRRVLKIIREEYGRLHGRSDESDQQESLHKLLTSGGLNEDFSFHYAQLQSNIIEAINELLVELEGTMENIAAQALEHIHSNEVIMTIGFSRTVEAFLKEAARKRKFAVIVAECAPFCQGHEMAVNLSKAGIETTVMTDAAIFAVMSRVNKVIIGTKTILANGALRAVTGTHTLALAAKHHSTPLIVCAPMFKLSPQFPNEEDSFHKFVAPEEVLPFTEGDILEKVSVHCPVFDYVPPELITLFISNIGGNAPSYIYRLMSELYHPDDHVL
eIF2B(αβγδε)2 (Homo sapiens, UniProt P49770+Q9UI10, P49770:H188A), sequence (Q9UI10 whole entry): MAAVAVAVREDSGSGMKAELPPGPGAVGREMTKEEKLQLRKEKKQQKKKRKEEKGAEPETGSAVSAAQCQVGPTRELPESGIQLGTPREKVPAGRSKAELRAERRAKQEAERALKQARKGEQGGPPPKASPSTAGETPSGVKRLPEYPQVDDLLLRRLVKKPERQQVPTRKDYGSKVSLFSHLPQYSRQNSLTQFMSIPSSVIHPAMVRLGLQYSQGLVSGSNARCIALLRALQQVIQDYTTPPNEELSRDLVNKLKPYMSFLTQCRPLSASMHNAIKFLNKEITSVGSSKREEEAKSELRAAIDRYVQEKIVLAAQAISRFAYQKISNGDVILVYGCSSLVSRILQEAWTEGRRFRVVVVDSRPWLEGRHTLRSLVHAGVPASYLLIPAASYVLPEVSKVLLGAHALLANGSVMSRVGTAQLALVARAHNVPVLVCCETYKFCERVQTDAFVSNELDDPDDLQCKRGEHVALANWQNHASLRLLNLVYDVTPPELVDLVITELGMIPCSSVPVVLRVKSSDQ
eIF2B(αβγδε)2 (Homo sapiens, UniProt P49770+Q9UI10, P49770:H188A), sequence (Q14232 whole entry partner): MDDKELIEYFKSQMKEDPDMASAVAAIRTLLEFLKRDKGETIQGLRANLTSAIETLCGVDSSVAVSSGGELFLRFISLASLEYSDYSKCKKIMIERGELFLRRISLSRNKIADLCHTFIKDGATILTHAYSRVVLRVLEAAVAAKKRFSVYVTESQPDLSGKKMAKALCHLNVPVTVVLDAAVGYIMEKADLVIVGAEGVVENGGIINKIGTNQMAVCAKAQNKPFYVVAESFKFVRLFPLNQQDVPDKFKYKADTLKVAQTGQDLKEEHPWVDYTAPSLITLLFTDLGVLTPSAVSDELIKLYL
eIF2B(αβγδε)2 (Homo sapiens, UniProt P49770+Q9UI10, P49770:H188A), sequence (Q9NR50 whole entry partner): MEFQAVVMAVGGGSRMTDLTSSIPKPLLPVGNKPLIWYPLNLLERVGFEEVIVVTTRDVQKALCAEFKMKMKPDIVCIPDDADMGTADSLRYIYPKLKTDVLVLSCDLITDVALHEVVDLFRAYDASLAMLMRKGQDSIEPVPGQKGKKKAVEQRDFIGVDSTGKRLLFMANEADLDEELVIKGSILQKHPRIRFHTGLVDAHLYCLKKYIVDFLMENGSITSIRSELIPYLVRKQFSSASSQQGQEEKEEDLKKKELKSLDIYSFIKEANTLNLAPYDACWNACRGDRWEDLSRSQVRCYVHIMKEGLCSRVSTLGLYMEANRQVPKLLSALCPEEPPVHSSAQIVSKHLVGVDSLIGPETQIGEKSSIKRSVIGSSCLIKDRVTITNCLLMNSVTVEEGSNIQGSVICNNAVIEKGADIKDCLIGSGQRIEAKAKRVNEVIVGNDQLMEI
eIF2B(αβγδε)2 (Homo sapiens, UniProt P49770+Q9UI10, P49770:H188A), sequence (Q13144 2-721 partner): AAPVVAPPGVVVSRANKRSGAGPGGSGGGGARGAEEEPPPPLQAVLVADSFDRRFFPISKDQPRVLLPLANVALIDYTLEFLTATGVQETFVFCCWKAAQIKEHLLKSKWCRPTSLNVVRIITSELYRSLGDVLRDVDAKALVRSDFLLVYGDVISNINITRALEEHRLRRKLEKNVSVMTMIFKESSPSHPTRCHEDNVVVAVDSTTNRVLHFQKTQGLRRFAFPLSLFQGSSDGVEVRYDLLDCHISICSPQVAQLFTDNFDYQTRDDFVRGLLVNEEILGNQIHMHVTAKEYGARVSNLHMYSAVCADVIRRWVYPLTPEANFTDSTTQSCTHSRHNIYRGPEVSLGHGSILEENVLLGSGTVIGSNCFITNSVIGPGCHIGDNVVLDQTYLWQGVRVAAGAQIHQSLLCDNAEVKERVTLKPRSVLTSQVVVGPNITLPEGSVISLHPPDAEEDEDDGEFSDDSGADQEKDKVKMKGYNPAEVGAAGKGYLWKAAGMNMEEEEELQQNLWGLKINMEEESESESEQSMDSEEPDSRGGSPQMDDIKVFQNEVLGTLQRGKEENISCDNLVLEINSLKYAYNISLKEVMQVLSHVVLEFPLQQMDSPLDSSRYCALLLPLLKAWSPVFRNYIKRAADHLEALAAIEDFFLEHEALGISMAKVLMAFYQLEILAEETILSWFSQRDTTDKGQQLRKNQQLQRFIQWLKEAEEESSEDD
eIF2B(αβγδε)2 (Homo sapiens, UniProt P49770+Q9UI10, Q9UI10:L179A), sequence (P49770 whole entry): as the sequence (P49770 whole entry H188A) above, with A188H counted along it
eIF2B(αβγδε)2 (Homo sapiens, UniProt P49770+Q9UI10, Q9UI10:L179A), sequence (Q9UI10 whole entry L179A): as the sequence (Q9UI10 whole entry) above, with L179A counted along it
eIF2B(αβγδε)2 (Homo sapiens, UniProt P49770+Q9UI10, Q9UI10:L179A), sequence (Q14232 whole entry partner): as the sequence (Q14232 whole entry partner) above
eIF2B(αβγδε)2 (Homo sapiens, UniProt P49770+Q9UI10, Q9UI10:L179A), sequence (Q9NR50 whole entry partner): as the sequence (Q9NR50 whole entry partner) above
eIF2B(αβγδε)2 (Homo sapiens, UniProt P49770+Q9UI10, Q9UI10:L179A), sequence (Q13144 2-721 partner): as the sequence (Q13144 2-721 partner) above

**Q.** `O=C(COc1ccc(Cl)cc1)N[C@H]1CC[C@H](NC(=O)COc2ccc(Cl)cc2)CC1` [ISRIB] was tested. Which “decamer stabilization (inactive: none seen)” value (eIF2B(αβγδε)2 [1]) did it give?
**A.** ISRIB did not stabilize eIF2B(βH188A) decamers

**Q.** With `C[C@@H](Oc1ccc(Cl)cc1)C(=O)N[C@H]1CC[C@H](NC(=O)[C@@H](C)Oc2ccc(Cl)cc2)CC1` [ISRIB-A19(R,R)] as the compound, how does the “fold activation of GEF activity (kobs)” value (eIF2B(αβγδε)2 [2]) read?
**A.** ~ 3 fold

**Q.** For `Nc1nc2c(ncn2[C@@H]2O[C@H](COP(=O)(O)OP(=O)(O)O)[C@@H](O)[C@H]2O)c(=O)[nH]1` [GDP], which “GDP unloading assay, displacement of Bodipy-GDP” value (eIF2) is on record?
**A.** we added fluorescent Bodipy-GDP to GDP-bound eIF2
